Results of several laboratories.
Lines come from different studies, so protocols differ.
Organism: Escherichia coli
Observed: microbial growth

The MIC of COc1cccc(OC)c1C(=O)N[C@@H]1C(=O)N2[C@@H]1SC(C)(C)[C@@H]2C(=O)O is reported as over 2050 µg/mL (broth dilution; ATCCBAA2469).
For COC(=O)c1cc(-c2cccc(NC(=O)Nc3ccc(C(F)(F)F)cc3)c2)on1, the MIC was over 64 µg/mL (broth dilution; ATCC25922).
Fc1c(F)c(F)c(F)c(F)c1F has an MIC of over 250 µg/mL (ATCC25922).
The MIC of COc1cc(O)c2c(c1)/C=C/C[C@H](O)[C@H](O)C(=O)/C=C/C[C@H](C)OC2=O is reported as over 500 µg/mL.
COC(=O)c1cc(-c2cccc(NC(=O)Nc3cccc(C(F)(F)F)c3)c2)on1 has an MIC of over 64 µg/mL (broth dilution; ATCC25922).
For CO[C@H]1/C=C/O[C@@]2(C)Oc3c(C)c(O)c4c(O)c(c(/C=N/N5CCN(C)CC5)c(O)c4c3C2=O)NC(=O)/C(C)=C\C=C\[C@H](C)[C@H](O)[C@@H](C)[C@@H](O)[C@@H](C)[C@H](OC(C)=O)[C@@H]1C, the MIC was over 64 µg/mL (broth dilution; ATCCBAA2469).
The MIC of Oc1cc(Cl)ccc1Oc1ccc(Cl)cc1Cl is reported as 0.5 µg/mL (broth dilution; MG1655; clinical isolate).
C[n+]1c(/C=C/c2ccc(O)cc2)cc(/C=C2\Sc3ccccc3N2CCCN2CCOCC2)c2ccccc21.[I-] gave an MIC of 8 µg/mL (broth dilution; ATCCBAA2469).
CNC(C)C1CCC(N)C(OC2C(N)CC(N)C(OC3OCC(C)(O)C(NC)C3O)C2O)O1 (stereo not shown) has an MIC of 6 µM (broth dilution; R477100).
Oc1cc(Cl)ccc1Oc1ccc(Cl)cc1Cl gave an MIC of over 3.2 µg/mL.
C[C@H](CCC(=O)NCCCNCCCCNCCCN)[C@H]1CC[C@H]2[C@@H]3CC=C4C[C@@H](O)CC[C@]4(C)[C@H]3CC[C@]12C has an MIC of 64 µg/mL (broth dilution; MG1655; 20 h).
For CCCCCCC#Cc1cncc(-c2nnc(SCc3cc([N+](=O)[O-])cc([N+](=O)[O-])c3)n2C)c1, the MIC was at least 20 µg/mL.
The MIC of COC(=O)c1cc(-c2cccc(NC(=O)Nc3c(C)cccc3C)c2)on1 is reported as over 64 µg/mL (broth dilution; ATCC25922).
CN[C@H](CC(C)C)C(=O)N[C@H]1C(=O)N[C@@H](CC(N)=O)C(=O)N[C@H]2C(=O)N[C@H]3C(=O)N[C@H](C(=O)N[C@H](C(=O)O)c4cc(O)cc(O)c4-c4cc3ccc4O)[C@H](O)c3ccc(c(Cl)c3)Oc3cc2cc(c3O[C@@H]2O[C@H](CO)[C@@H](O)[C@H](O)[C@H]2O[C@H]2C[C@](C)(N)[C@H](O)[C@H](C)O2)Oc2ccc(cc2Cl)[C@H]1O has an MIC of over 64 µg/mL (broth dilution; ATCCBAA2469).
With COC(=O)c1cc(-c2cccc(NC(=O)Nc3cc(OC)ccc3OC)c2)on1 the MIC was over 64 µg/mL (broth dilution; ATCC25922).
For C[n+]1c(/C=C/c2c[nH]c3ccccc23)cc(/C=C2\Sc3ccccc3N2CCCN2CCCC2)c2ccccc21.[I-], the MIC was 4 µg/mL (broth dilution; ATCCBAA2469).
For COC(=O)c1cc(-c2cccc(NC(=O)Nc3cccc(Cl)c3)c2)on1, the MIC was over 64 µg/mL (broth dilution; ATCC25922).
CN[C@H](CC(C)C)C(=O)N[C@H]1C(=O)N[C@@H](CC(N)=O)C(=O)N[C@H]2C(=O)N[C@H]3C(=O)N[C@H](C(=O)N[C@H](C(=O)O)c4cc(O)cc(O)c4-c4cc3ccc4O)[C@H](O)c3ccc(c(Cl)c3)Oc3cc2cc(c3O[C@@H]2O[C@H](CO)[C@@H](O)[C@H](O)[C@H]2O[C@H]2C[C@](C)(N)[C@H](O)[C@H](C)O2)Oc2ccc(cc2Cl)[C@H]1O gave an MIC of over 32 µg/mL (ATCC10798).
C[n+]1c(/C=C/c2c[nH]c3ccccc23)cc(/C=C2\Sc3ccccc3N2CCCN2CCOCC2)c2ccccc21.[I-] has an MIC of 64 µg/mL (broth dilution; ATCCBAA2469).
